Test results published in ChEMBL document CHEMBL4043300, “2 H-1,2,3-Triazole-Based Dipeptidyl Nitriles: Potent, Selective, and Trypanocidal Rhodesain Inhibitors by Structure-Based Design” (J Med Chem, 2018).
In brackets after ≈: the same amount, converted by molar mass.

Test system: not listed separately
Experiment: Solubility of the compound at pH 6.5 by LYSA
Type: physicochemical
Details: buffer
Summary of the method: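 Lyophilization solubility assay at pH 6.5.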
N#CC1(NC(=O)[C@H](Cc2ccc(OC(F)(F)F)c(Cl)c2)NC(=O)c2cnn(-c3ccc(F)nc3)n2)CC1 gave a solubility of 0.5 µg/mL (≈ 0.93 µM). N#CC1(NC(=O)[C@H](Cc2ccc(OC(F)(F)F)c(Cl)c2)NC(=O)c2cnn(-c3ccccc3)n2)CC1 gave a solubility of under 0.3 µg/mL.

Molecular target: Rhodesain (Trypanosoma brucei rhodesiense, UniProt Q95PM0)
Sequence (Q95PM0 whole entry): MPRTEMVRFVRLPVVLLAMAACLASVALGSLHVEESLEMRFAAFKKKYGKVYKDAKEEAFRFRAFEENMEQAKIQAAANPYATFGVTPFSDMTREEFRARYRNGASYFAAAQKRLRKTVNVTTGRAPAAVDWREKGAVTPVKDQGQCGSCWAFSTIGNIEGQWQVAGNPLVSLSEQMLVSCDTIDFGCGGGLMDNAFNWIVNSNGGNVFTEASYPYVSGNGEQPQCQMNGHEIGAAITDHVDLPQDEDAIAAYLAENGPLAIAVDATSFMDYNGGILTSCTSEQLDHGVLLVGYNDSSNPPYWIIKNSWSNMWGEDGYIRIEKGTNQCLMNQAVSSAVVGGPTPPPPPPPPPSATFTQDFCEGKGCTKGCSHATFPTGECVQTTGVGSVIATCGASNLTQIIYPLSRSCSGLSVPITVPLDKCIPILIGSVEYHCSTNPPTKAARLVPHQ
Experiment: Inhibition of Trypanosoma brucei rhodesiense rhodesain using Cbz-Phe-Arg-AMC as substrate by fluorimetric method
Details: not given
Summary of the method: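 Fluorescence-based assay run at 25 °C in 50 mM sodium acetate pH 5.5 with 5 mM EDTA, 200 mM NaCl and 0.005% Brij35. IC50 values were converted to Ki with the Cheng-Prusoff equation. Values are the average of two measurements, each done in duplicate.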
For N#CC1(NC(=O)[C@H](Cc2ccc(OC(F)(F)F)c(Cl)c2)NC(=O)c2cnn(-c3ccc(F)nc3)n2)CC1, the Ki was 14 nM. Work on N#CC1(NC(=O)[C@H](Cc2ccc(OC(F)(F)F)c(Cl)c2)NC(=O)c2cnn(-c3ccccc3)n2)CC1 yielded a Ki of 2.9 nM.

Molecular target: Procathepsin L (Homo sapiens, UniProt P07711)
Sequence (P07711 whole entry): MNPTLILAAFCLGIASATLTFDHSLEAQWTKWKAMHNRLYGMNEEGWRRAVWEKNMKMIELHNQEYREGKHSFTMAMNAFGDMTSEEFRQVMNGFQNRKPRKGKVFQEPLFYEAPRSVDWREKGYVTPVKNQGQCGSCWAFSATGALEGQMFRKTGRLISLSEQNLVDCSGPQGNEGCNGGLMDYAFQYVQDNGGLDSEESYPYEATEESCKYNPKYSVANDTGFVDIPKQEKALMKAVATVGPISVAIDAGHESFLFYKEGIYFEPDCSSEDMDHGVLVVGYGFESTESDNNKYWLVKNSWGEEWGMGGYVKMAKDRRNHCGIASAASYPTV
Experiment: Inhibition of human CatL using Cbz-Phe-Arg-AMC as substrate measured over 30 mins by fluorimetric method
Details: not given
Summary of the method: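 Human cathepsin L in a fluorimetric assay in 50 mM Tris pH 6.5, 5 mM EDTA, 200 mM NaCl, 0.005% Brij35 at 25 °C. Ki was calculated from IC50 by Cheng-Prusoff. Value is the average of two measurements, each in duplicate.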
For N#CC1(NC(=O)[C@H](Cc2ccc(OC(F)(F)F)c(Cl)c2)NC(=O)c2cnn(-c3ccc(F)nc3)n2)CC1, the Ki was 143 nM. Molecule N#CC1(NC(=O)[C@H](Cc2ccc(OC(F)(F)F)c(Cl)c2)NC(=O)c2cnn(-c3ccccc3)n2)CC1 has a Ki of 81.7 nM.

Test system: not listed separately
Experiment: Selectivity index, ratio of Ki for human CatL to Ki for Trypanosoma brucei rhodesiense rhodesain
Details: not given
Summary of the method: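 Ki(hCatL)/Ki(RD). Fluorimetric assays at 25 °C: RD in 50 mM sodium acetate pH 5.5; hCatL in 50 mM Tris pH 6.5; both buffers with 5 mM EDTA, 200 mM NaCl, 0.005% Brij35. Ki derived from IC50 by Cheng-Prusoff. Each value is the mean of two measurements, each done in duplicate.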
With N#CC1(NC(=O)[C@H](Cc2ccc(OC(F)(F)F)c(Cl)c2)NC(=O)c2cnn(-c3ccc(F)nc3)n2)CC1 the Ratio Ki was 10. N#CC1(NC(=O)[C@H](Cc2ccc(OC(F)(F)F)c(Cl)c2)NC(=O)c2cnn(-c3ccccc3)n2)CC1 showed a Ratio Ki of 28.

Test system: Trypanosoma brucei rhodesiense
Experiment: Antitrypanosomal activity against bloodstream form of Trypanosoma brucei rhodesiense STIB 900 assessed as parasite growth inhibition after 72 hrs by Alamar blue assay
Type: functional
Details: STIB 900, 72 h
Summary of the method: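 Standard 72 h growth-inhibition assay with STIB 900 bloodstream trypomastigotes and Alamar Blue read-out. Value is the mean of at least 2 measurements.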
N#CC1(NC(=O)[C@H](Cc2ccc(OC(F)(F)F)c(Cl)c2)NC(=O)c2cnn(-c3ccc(F)nc3)n2)CC1 gave an IC50 of 6 nM. Molecule N#CC1(NC(=O)[C@H](Cc2ccc(OC(F)(F)F)c(Cl)c2)NC(=O)c2cnn(-c3ccccc3)n2)CC1 has an IC50 of 5 nM.

Test system: L6
Experiment: Cytotoxicity against rat L6 cells after 72 hrs by Alamar blue assay
Type: cell-based
Details: L6, 72 h
Summary of the method: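 Rat skeletal myoblast L6 cells in an Alamar Blue growth-inhibition assay. Value is the mean of at least 2 measurements.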
Molecule N#CC1(NC(=O)[C@H](Cc2ccc(OC(F)(F)F)c(Cl)c2)NC(=O)c2cnn(-c3ccc(F)nc3)n2)CC1 has an IC50 of 6990 nM. Molecule N#CC1(NC(=O)[C@H](Cc2ccc(OC(F)(F)F)c(Cl)c2)NC(=O)c2cnn(-c3ccccc3)n2)CC1 has an IC50 of 17900 nM.

Test system: Trypanosoma brucei rhodesiense
Experiment: Antitrypanosomal activity against bloodstream form of Trypanosoma brucei rhodesiense STIB 900 assessed as parasite growth inhibition after 2 hrs by Alamar blue assay
Type: functional
Details: STIB 900, 2 h
Summary of the method: (§1)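 Bloodstream STIB 900 trypomastigotes, 1x10⁴ per well, exposed to eleven 3-fold serial dilutions at 37 °C/5% CO₂ for the stated pulse time. Parasites were then pelleted and washed four times, and an aliquot was regrown 72 h drug-free in triplicate plates. Resazurin was added for 2–4 h, fluorescence read at ex 536/em 588 nm, and IC50 taken by linear regression of sigmoidal curves. Melarsoprol served as control.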
Work on N#CC1(NC(=O)[C@H](Cc2ccc(OC(F)(F)F)c(Cl)c2)NC(=O)c2cnn(-c3ccccc3)n2)CC1 yielded an IC50 of over 1000 nM.

Test system: Trypanosoma brucei rhodesiense
Experiment: Antitrypanosomal activity against bloodstream form of Trypanosoma brucei rhodesiense STIB 900 assessed as parasite growth inhibition after 6 hrs by Alamar blue assay
Type: functional
Details: STIB 900, 6 h
Summary of the method: as §1
For N#CC1(NC(=O)[C@H](Cc2ccc(OC(F)(F)F)c(Cl)c2)NC(=O)c2cnn(-c3ccccc3)n2)CC1, the IC50 was over 1000 nM.

Test system: Trypanosoma brucei rhodesiense
Experiment: Antitrypanosomal activity against bloodstream form of Trypanosoma brucei rhodesiense STIB 900 assessed as parasite growth inhibition after 16 hrs by Alamar blue assay
Type: functional
Details: STIB 900, 16 h
Summary of the method: as §1
Molecule N#CC1(NC(=O)[C@H](Cc2ccc(OC(F)(F)F)c(Cl)c2)NC(=O)c2cnn(-c3ccccc3)n2)CC1 has an IC50 of over 1000 nM.

Test system: Trypanosoma brucei rhodesiense
Experiment: Antitrypanosomal activity against bloodstream form of Trypanosoma brucei rhodesiense STIB 900 assessed as parasite growth inhibition after 24 hrs by Alamar blue assay
Type: functional
Details: STIB 900, 24 h
Summary of the method: as §1
Molecule N#CC1(NC(=O)[C@H](Cc2ccc(OC(F)(F)F)c(Cl)c2)NC(=O)c2cnn(-c3ccccc3)n2)CC1 has an IC50 of 556 nM.

Test system: Trypanosoma brucei rhodesiense
Experiment: Antitrypanosomal activity against bloodstream form of Trypanosoma brucei rhodesiense STIB 900 assessed as parasite growth inhibition after 48 hrs by Alamar blue assay
Type: functional
Details: STIB 900, 48 h
Summary of the method: as §1
In the case of N#CC1(NC(=O)[C@H](Cc2ccc(OC(F)(F)F)c(Cl)c2)NC(=O)c2cnn(-c3ccccc3)n2)CC1, the IC50 is reported as 462 nM.

Test system: not listed separately
Experiment: Intrinsic clearance in human liver microsomes at 2 uM after 30 mins in presence of NADPH by LC-MS/MS method
Type: ADME, microsome
Details: read-out: CLH
With N#CC1(NC(=O)[C@H](Cc2ccc(OC(F)(F)F)c(Cl)c2)NC(=O)c2cnn(-c3ccc(F)nc3)n2)CC1 the microsomal CLint at 2 µM was under 10 µL/min/mg.

Test system: not listed separately
Experiment: Intrinsic clearance in mouse liver microsomes at 2 uM after 30 mins in presence of NADPH by LC-MS/MS method
Type: ADME, microsome
Details: read-out: CLH
Work on N#CC1(NC(=O)[C@H](Cc2ccc(OC(F)(F)F)c(Cl)c2)NC(=O)c2cnn(-c3ccc(F)nc3)n2)CC1 yielded a microsomal CLint at 2 µM of under 10 µL/min/mg.

Test system: not listed separately
Experiment: Permeability of the compound after 15 hrs by PAMPA
Type: physicochemical
Details: read-out: permeability
Molecule N#CC1(NC(=O)[C@H](Cc2ccc(OC(F)(F)F)c(Cl)c2)NC(=O)c2cnn(-c3ccc(F)nc3)n2)CC1 has a Papp at 15 h of 0.291 ×10⁻⁶ cm/s.

Molecular target: Cytochrome P450 3A4 (Homo sapiens, UniProt P08684)
Sequence (P08684 whole entry): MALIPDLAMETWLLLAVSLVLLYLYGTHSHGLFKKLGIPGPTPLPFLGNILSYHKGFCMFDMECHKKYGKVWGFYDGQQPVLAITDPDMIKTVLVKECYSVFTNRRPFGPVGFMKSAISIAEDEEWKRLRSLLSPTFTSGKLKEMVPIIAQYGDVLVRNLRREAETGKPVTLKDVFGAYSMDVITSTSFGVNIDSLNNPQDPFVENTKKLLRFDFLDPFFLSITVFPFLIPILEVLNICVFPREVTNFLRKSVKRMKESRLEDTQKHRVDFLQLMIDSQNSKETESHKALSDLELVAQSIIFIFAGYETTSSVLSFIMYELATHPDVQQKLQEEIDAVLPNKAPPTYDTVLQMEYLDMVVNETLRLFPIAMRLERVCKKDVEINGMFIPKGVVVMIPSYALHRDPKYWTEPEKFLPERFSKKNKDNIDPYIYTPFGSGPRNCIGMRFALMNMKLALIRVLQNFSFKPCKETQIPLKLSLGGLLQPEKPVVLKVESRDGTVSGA
Experiment: Inhibition of CYP3A4 in human liver microsomes using DBF as substrate by fluorescence assay
Type: ADME
Details: not given
Summary of the method: (§2)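 Human liver microsomes with CYP-selective substrate metabolism reactions for 2C9, 2D6 and 3A4.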
Work on N#CC1(NC(=O)[C@H](Cc2ccc(OC(F)(F)F)c(Cl)c2)NC(=O)c2cnn(-c3ccc(F)nc3)n2)CC1 yielded an IC50 of 47000 nM.

Molecular target: Cytochrome P450 2D6 (Homo sapiens, UniProt P10635)
Sequence (P10635 whole entry): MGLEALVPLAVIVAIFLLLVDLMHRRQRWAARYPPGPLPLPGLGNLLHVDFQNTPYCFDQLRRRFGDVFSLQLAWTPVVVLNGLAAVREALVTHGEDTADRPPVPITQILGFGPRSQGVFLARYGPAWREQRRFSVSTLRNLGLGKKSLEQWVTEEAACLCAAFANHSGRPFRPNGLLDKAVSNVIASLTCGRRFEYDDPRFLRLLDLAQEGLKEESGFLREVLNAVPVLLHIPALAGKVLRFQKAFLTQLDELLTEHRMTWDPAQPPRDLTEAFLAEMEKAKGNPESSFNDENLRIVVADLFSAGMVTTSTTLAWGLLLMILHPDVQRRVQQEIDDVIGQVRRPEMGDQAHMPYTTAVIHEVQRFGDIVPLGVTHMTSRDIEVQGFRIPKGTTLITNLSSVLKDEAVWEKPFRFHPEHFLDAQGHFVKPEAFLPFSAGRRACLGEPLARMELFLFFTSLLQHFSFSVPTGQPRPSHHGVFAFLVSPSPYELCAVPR
Experiment: Inhibition of CYP2D6 in human liver microsomes using AMMC as substrate by fluorescence assay
Type: ADME
Details: not given
Summary of the method: as §2
For N#CC1(NC(=O)[C@H](Cc2ccc(OC(F)(F)F)c(Cl)c2)NC(=O)c2cnn(-c3ccc(F)nc3)n2)CC1, the IC50 was 1000 nM.

Molecular target: Cytochrome P450 2C9 (Homo sapiens, UniProt P11712)
Sequence (P11712 whole entry): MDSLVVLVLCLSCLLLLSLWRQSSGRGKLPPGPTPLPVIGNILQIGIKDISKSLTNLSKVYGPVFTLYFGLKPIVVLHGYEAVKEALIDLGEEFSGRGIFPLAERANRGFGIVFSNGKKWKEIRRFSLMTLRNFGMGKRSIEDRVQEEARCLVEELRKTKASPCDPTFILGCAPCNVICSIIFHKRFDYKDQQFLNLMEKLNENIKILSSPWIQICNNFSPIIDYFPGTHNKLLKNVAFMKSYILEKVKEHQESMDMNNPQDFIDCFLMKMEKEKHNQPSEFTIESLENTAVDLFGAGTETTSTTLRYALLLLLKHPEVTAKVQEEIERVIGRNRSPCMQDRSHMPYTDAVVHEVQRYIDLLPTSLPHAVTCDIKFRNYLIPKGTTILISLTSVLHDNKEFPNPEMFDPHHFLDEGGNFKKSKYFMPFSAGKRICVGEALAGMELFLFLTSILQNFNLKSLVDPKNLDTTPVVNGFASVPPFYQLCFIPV
Experiment: Inhibition of CYP2C9 in human liver microsomes using MFC as substrate by fluorescence assay
Type: ADME
Details: not given
Summary of the method: as §2
Work on N#CC1(NC(=O)[C@H](Cc2ccc(OC(F)(F)F)c(Cl)c2)NC(=O)c2cnn(-c3ccc(F)nc3)n2)CC1 yielded an IC50 of 11000 nM.

Test system: not listed separately
Experiment: Half life in C57BL/6J mouse at 0.8 mg/kg, iv as bolus dose by LC-MS/MS analysis
Type: ADME, organism-based
Details: in vivo
Summary of the method: (§3)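 Mice received intravenous compound in N-methylpyrrolidinone / 40% aqueous hydroxypropyl-γ-cyclodextrin (30/70). Blood was drawn into K₂EDTA at 5 min, 15 min, 30 min, 1, 2, 4 and 8 h, and plasma was separated at 3000 × g for 5 min at 4 °C and stored at -20 °C. Plasma levels were measured by LC–MS/MS, and parameters derived by non-compartmental analysis.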
With N#CC1(NC(=O)[C@H](Cc2ccc(OC(F)(F)F)c(Cl)c2)NC(=O)c2cnn(-c3ccc(F)nc3)n2)CC1 the half-life was 1.42 h.

Test system: not listed separately
Experiment: Clearance in C57BL/6J mouse at 0.8 mg/kg, iv as bolus dose by LC-MS/MS analysis
Type: ADME, organism-based
Details: in vivo
Summary of the method: as §3
N#CC1(NC(=O)[C@H](Cc2ccc(OC(F)(F)F)c(Cl)c2)NC(=O)c2cnn(-c3ccc(F)nc3)n2)CC1 showed a clearance of 10.2 mL/min/kg.

Test system: not listed separately
Experiment: Volume of distribution at steady state in C57BL/6J mouse at 0.8 mg/kg, iv as bolus dose by LC-MS/MS analysis
Type: ADME, organism-based
Details: in vivo, read-out: Vdss
Summary of the method: as §3
In the case of N#CC1(NC(=O)[C@H](Cc2ccc(OC(F)(F)F)c(Cl)c2)NC(=O)c2cnn(-c3ccc(F)nc3)n2)CC1, the Vd is reported as 1.2 L/kg.

Test system: not listed separately
Experiment: Unbound fraction in human plasma
Type: ADME, cell-free
Details: not given
For N#CC1(NC(=O)[C@H](Cc2ccc(OC(F)(F)F)c(Cl)c2)NC(=O)c2cnn(-c3ccc(F)nc3)n2)CC1, the fraction unbound was 0.0148.

Test system: Trypanosoma brucei rhodesiense
Experiment: Antitrypanosomal activity against bloodstream form of Trypanosoma brucei rhodesiense STIB 900 infected in NMRI mouse assessed as reduction of parasitemia at 50 mg/kg, po administered for 3 consecutive days starting 1 day post infection measured at 24 hrs post last dose relative to control
Type: functional
Parameters: scale not given: the % may be the effect or the level left
Details: not given
Summary of the method: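 Female mice infected with STIB900 were dosed orally at 50 mg/kg/day on three consecutive days, starting 1 day post-infection. Compound was in 100% DMSO diluted 10-fold in distilled water, given at 0.1 mL/10 g. Tail-blood parasitaemia was measured 24 h after the last dose versus 4 untreated infected controls. Values are means of 2 mice.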
N#CC1(NC(=O)[C@H](Cc2ccc(OC(F)(F)F)c(Cl)c2)NC(=O)c2cnn(-c3ccc(F)nc3)n2)CC1 gave an Activity of 40.8%.

Test system: not listed separately
Experiment: Selectivity index, ratio of IC50 for rat L6 cells to IC50 for bloodstream form of Trypanosoma brucei rhodesiense STIB 900
Type: toxicity
Details: read-out: Ratio IC50
Summary of the method: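 Ratio of L-6 rat skeletal myoblast IC50 to T. b. rhodesiense STIB 900 bloodstream trypomastigote IC50, both from Alamar Blue growth-inhibition assays. Each IC50 is the mean of at least 2 measurements.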
Work on N#CC1(NC(=O)[C@H](Cc2ccc(OC(F)(F)F)c(Cl)c2)NC(=O)c2cnn(-c3ccc(F)nc3)n2)CC1 yielded a selectivity ratio of 1170. N#CC1(NC(=O)[C@H](Cc2ccc(OC(F)(F)F)c(Cl)c2)NC(=O)c2cnn(-c3ccccc3)n2)CC1 showed a selectivity ratio of 3580.
